Measured values reported in article PMC9990178 (Cell Chemical Biology, 2023).

Legend:
Smad3 phosphorylation [1] = experiment: N protein-induced Smad3 phosphorylation/activation in HFL-1 cells; format: cell-based, human
[2] = system: Smad3 binding to promoters; experiment: ChIP assay, Smad3 binding to cytokine gene promoters in HFL-1 cells; format: cell-based, human; conditions: ChIP analysis
Outline: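 HFL-1 cells crosslinked with 1% formaldehyde for 10 min at room temperature, washed in ice-cold PBS, and lysed in SDS lysis buffer (1% SDS, 10 mM EDTA, 50 mM Tris pH 8.1) with protease inhibitors. Chromatin sonicated to 500–1000 bp, then incubated overnight at 4°C with antibody or rabbit IgG. Complexes pulled down on protein G-Sepharose, washed, eluted, crosslinks reversed, proteinase K-treated.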

[3] = system: primary bone marrow-derived macrophages (BMDMs) and primary neutrophils; format: cell-based; conditions: mouse primary lung fibroblasts expressing N protein, 20 μM
Outline: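 BMDMs: mouse tibial marrow flushed, red cells lysed, filtered at 40 µm, cultured 8 days in DMEM with 25% L929-conditioned medium. Neutrophils: isolated from marrow on a Percoll gradient (52/64/72%) at 1,545 g for 30 min at room temperature; 64/72% interface collected. Migration of both cell types toward N protein-expressing primary lung fibroblasts assessed.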

Smad3 = Smad3 (Homo sapiens, UniProt P84022); experiment: ITC assay, RMY-205 binding to Smad3
Chain of Smad3 (P84022 whole entry): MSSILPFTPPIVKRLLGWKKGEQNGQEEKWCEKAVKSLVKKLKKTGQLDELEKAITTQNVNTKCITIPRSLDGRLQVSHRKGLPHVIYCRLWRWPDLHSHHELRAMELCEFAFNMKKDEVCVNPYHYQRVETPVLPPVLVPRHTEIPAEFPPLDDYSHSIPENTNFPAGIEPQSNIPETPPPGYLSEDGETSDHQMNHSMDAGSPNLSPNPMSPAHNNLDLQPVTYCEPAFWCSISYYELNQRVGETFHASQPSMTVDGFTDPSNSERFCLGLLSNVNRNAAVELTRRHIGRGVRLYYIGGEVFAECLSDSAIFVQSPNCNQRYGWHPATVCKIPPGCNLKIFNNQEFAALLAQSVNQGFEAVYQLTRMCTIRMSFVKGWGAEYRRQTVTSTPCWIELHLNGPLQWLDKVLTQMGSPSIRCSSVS
Outline: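 Isothermal titration calorimetry. Sample cell loaded with GST-Smad3 at 20 µM; injector loaded with test compound at 0.2 mM. Compound titrated stepwise into the Smad3 solution, with PBS as control. Heat changes analyzed to derive binding.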

[4] = system: CAGA luciferase reporter gene (a Smad3/4-dependent reporter); experiment: CAGA luciferase reporter; format: cell-based, human; conditions: 20 μM, Smad3-dependent manner
Outline: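 Cells co-transfected with a CAGA luciferase reporter (Smad3/4-dependent), a β-galactosidase expression vector and other plasmids, including N protein. Lysed 24 h after transfection; luciferase and β-gal activities measured. Luciferase activity normalized to β-gal to correct for transfection efficiency.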

[5] = system: primary mouse pulmonary fibroblasts; format: cell-based; conditions: 20 μM, 36 h
Outline: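 Primary pulmonary fibroblasts grown out from minced mouse lung (1 mm³ explants) in DMEM with 10% FBS; medium changed every 2 days, passaged with trypsin after one week. Cells transfected with N protein plasmid, then treated with test compound at 20 µM for 36 h. α-SMA and COL1A1 measured by western blot, normalized to tubulin.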

TβRI polymerization = TβRI polymerization (Homo sapiens, UniProt P36897); experiment: Crosslinking assay, N protein-induced TβRI polymerization; format: cell-based; conditions: HFL-1 cells, 24 h
Chain of TβRI polymerization (P36897 34-503): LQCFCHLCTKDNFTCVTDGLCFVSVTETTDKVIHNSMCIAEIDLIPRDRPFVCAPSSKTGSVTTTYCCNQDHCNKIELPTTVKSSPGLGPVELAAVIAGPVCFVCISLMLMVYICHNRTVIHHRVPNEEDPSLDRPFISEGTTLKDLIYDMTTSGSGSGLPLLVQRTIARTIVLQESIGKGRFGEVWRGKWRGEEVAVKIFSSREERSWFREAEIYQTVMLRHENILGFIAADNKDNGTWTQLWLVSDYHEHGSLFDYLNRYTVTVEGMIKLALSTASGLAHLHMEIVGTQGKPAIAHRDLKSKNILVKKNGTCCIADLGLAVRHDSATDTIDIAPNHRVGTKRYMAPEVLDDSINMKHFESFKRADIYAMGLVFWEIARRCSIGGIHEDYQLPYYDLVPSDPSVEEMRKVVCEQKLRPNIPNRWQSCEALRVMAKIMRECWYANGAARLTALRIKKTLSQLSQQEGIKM

[6] = system: Smad2/3 nuclear translocation; experiment: Smad2/3 nuclear translocation in HFL-1 cells; format: cell-based, human; conditions: 24 h
Outline: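 HFL-1 cells expressing N protein treated with test compound for 24 h. Fixed in 4% formaldehyde and blocked in PBS with 3% BSA and 0.2% Triton X-100. Primary antibody overnight at 4°C; secondary antibody 1 h at room temperature in the dark; nuclei stained with DAPI for 10 min. Smad2/3 localization imaged by confocal microscopy.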

MH1 domain of Smad3 = MH1 domain of Smad3 (Homo sapiens, UniProt P84022); experiment: ITC assay, binding to MH1 domain of Smad3
Chain of MH1 domain of Smad3 (P84022 10-136 limits assumed): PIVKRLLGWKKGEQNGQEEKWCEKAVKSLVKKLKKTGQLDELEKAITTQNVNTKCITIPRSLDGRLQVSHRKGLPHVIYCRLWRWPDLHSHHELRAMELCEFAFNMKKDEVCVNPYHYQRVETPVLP

[7] = system: Adriamycin-induced renal fibrosis; experiment: Adriamycin-induced renal fibrosis mouse model; format: in vivo, C57BL/6J mice; conditions: 3 mg/kg intraperitoneally daily, 7 days
[8] = system: THP1 macrophages and differentiated HL60 neutrophils; experiment: Transwell chemotaxis assay, recruitment by N protein-expressing HFL-1 cells; format: cell-based, human; conditions: 20 μM
Outline: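 HFL-1 cells in 24-well plates transfected with plasmids for 12 h, then switched to serum-free Ham's F12 for a further 24 h. THP-1 macrophages seeded in the upper transwell chamber and incubated 16 h. Non-migrated cells removed with a swab; migrated cells stained with crystal violet.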

Smad3 phosphorylation [9] = experiment: Nocodazole-induced Smad3 phosphorylation; format: cell-based, human; conditions: HFL-1, LX-2, and AC-16 cells; nocodazole 100 ng/mL, 12 h
TβRI = TβRI (Homo sapiens, UniProt P36897); experiment: ITC assay, binding to TβRI; conditions: GST-tagged protein
Chain of TβRI (P36897 34-503): as the sequence (P36897 34-503) above

[10] = system: N protein-TβRI, TβRI-TβRII, TβRI-FKBP12 interactions; experiment: Co-IP, interactions N protein-TβRI, TβRI-TβRII, TβRI-FKBP12; format: cell-based, human; conditions: HFL-1 cells
Outline: (§1)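 HFL-1 cells transfected with an N protein plasmid using ViaFect. Lysates incubated 3 h with primary antibody plus protein G-Sepharose beads. Beads washed three times with NP-40 lysis buffer. Immunoprecipitates boiled in SDS loading buffer, resolved by SDS-PAGE, transferred to PVDF and probed; bands detected by enhanced chemiluminescence.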

Smad2 phosphorylation = experiment: N protein-induced Smad2 phosphorylation in HFL-1 cells; format: cell-based, human; conditions: 20 μM, 36 h
Outline: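 HFL-1 cells transfected overnight with N protein plasmid, then exposed to test compound for 36 h (20 µM unless specified). Lysates boiled 10 min in SDS buffer, run on SDS-PAGE, transferred to PVDF and immunoblotted with ECL detection. p-Smad2 and p-Smad3 band intensities normalized to tubulin.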

MH1-MH2 interaction = MH1-MH2 interaction (Homo sapiens, UniProt P84022); experiment: coIP and GST pull-down, MH1-MH2 interaction of Smad3; format: biochemical; conditions: coIP assay, GST pull-down assay
Chain of MH1-MH2 interaction (P84022 10-136 limits assumed): as the sequence (P84022 10-136 limits assumed) above
Chain of MH1-MH2 interaction (P84022 232-425 partner limits assumed): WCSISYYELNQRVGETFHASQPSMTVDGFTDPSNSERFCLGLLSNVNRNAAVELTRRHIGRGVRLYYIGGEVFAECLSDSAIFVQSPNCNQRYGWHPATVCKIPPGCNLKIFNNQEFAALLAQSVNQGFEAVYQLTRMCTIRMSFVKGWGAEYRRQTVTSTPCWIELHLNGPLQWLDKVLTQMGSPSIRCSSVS
Outline: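 GST-tagged proteins expressed in E. coli BL21 and purified on glutathione-sepharose; His-tagged proteins purified on Ni-NTA. GST or GST-fusion bound to glutathione beads in PBS for 1 h at 4°C, washed with PBS, then with modified NP-40 buffer. CoIP: lysates incubated 3 h with antibody plus protein G-Sepharose, washed, and immunoblotted.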

[11] = Pharmacokinetic analysis in ICR mice; format: in vivo; conditions: male, mouse, plasma
Outline: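 Male ICR mice (8 weeks) received a single dose of test compound: 2 mg/kg i.v., or 10 mg/kg i.p. or by oral gavage. Blood sampled at 5, 15 and 30 min and at 1, 2, 4, 8 and 24 h. Plasma obtained by centrifugation at 1,500g for 10 min, and compound content in plasma assayed.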

TβRI-Smad2 interaction = TβRI-Smad2 interaction (Homo sapiens, UniProt Q15796); experiment: Co-IP, N protein-induced TβRI-Smad2 interaction; format: cell-based; conditions: coIP
Chain of TβRI-Smad2 interaction (Q15796 2-467 limits assumed): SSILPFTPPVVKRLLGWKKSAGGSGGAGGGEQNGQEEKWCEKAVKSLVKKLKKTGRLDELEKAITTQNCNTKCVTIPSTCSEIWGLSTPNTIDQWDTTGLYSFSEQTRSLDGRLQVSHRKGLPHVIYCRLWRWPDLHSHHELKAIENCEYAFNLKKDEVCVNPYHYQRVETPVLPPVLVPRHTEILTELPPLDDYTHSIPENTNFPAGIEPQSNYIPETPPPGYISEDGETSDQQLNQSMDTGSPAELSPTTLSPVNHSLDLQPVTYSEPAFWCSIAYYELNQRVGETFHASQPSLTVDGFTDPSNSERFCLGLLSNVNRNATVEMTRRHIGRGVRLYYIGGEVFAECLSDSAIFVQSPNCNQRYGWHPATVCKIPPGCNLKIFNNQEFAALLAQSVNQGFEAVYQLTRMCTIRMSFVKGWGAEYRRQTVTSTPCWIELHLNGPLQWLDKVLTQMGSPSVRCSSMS
Outline: as §1

TGF-β/Smad signaling = experiment: TGF-β-induced Smad3 phosphorylation and α-SMA/COL1A1 expression in cell lines; format: cell-based, human; conditions: 36 h
[12] = Body and organ weight, behavior during RMY-205 administration; format: in vivo, mice
α-SMA = experiment: N protein-induced α-SMA/COL1A1 expression; format: cell-based, human
Outline: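 HFL-1 cells transfected with N protein plasmid, then exposed to test compounds (10 µM for derivative comparison; otherwise varied times and doses). α-SMA and COL1A1 measured by western blot, normalized to tubulin. For collagen secretion, culture medium concentrated, held 16 h at 4°C and centrifuged; pellet dissolved in 0.05 M acetic acid, stained with Sirius red, washed, extracted, and read at 530 nm.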

[13] = system: IL6, IL8, CCL2, CXCL10 mRNA; experiment: qRT-PCR of N protein-induced cytokine mRNA in HFL-1 cells; format: cell-based, human; conditions: 20 μM
[14] = system: N protein-induced pulmonary fibrosis; experiment: N protein; format: in vivo, C57BL/6J mice; conditions: 10 mg/kg weekly for 30 days
Outline: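 Male C57BL/6J mice (8 weeks) given N protein-expressing AAV or control AAV intranasally in 50 µL PBS. From day 4, test compound 10 mg/kg in saline given i.p. weekly. Sacrificed at day 30; n = 6 per group. Lung Smad3 phosphorylation assessed by western blot.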

Smad2 = Smad2 (Homo sapiens, UniProt Q15796); experiment: ITC assay, binding to Smad2; conditions: GST-tagged protein
Chain of Smad2 (Q15796 whole entry): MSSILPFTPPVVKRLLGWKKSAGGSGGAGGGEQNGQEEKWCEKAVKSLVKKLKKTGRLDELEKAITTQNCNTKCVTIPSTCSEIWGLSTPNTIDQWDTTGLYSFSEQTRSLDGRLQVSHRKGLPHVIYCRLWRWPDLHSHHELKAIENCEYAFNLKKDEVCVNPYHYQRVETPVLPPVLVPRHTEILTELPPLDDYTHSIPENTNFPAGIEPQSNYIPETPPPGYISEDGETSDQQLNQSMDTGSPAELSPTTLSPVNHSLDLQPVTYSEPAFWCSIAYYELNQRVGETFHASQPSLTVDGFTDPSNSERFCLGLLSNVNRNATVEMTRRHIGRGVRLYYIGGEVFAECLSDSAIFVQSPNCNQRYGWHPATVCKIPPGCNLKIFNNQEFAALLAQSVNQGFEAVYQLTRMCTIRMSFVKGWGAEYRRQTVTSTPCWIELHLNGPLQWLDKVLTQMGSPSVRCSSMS

TβRI phosphorylation = experiment: N protein-induced TβRI phosphorylation in HFL-1 cells; format: cell-based, human; conditions: 10 μM, 24 h

COc1cc2c(cc1OC)CN(C(=O)/C=C/c1c(-c3ccccc3)n(C)c3ncccc13)CC2 [(E)-SIS3]
N protein-induced Smad3 activation (Smad3 phosphorylation [1]; 3 μM, 36 h): no inhibitory effect

O=c1c(O)c(N2CCN(Cc3ccc(Br)cc3F)CC2)oc2ccccc12 [RMY-205, 2-(4-(4-bromo-2-fluorobenzyl)piperazin-1-yl)-3-hydroxy-4H-chromen-4-one]
Smad3 binding to the promoters of genes of cytokines [2]: inhibited | recruitment of primary BMDMs and primary neutrophils [3]: abolished | Kd (Smad3): 8 µM | N protein-induced transactivation activity of Smad [4]: inhibited | N protein-elevated mRNA of CCL2, CXCL10, and IL-6 expression and their release levels [5]: suppression | N protein-induced α-SMA and COL1A1 expression [5]: significantly inhibited | N protein-induced TβRI polymerization (TβRI polymerization; 20 μM): not influenced | N protein-induced Smad2/3 nuclear translocation ([6]; 20 μM): blocked | Kd (MH1 domain of Smad3): 13.3 µM | renal fibrosis, Smad3 phosphorylation and COL1A1 expression induced by Adriamycin [7]: effectively alleviate | recruiting THP1 macrophages and differentiated HL60 neutrophils by N protein [8]: attenuation | nocodazole-induced Smad3 phosphorylation (Smad3 phosphorylation [9]): inhibited | binding to TβRI (TβRI): not to either Smad2 or TβRI | interactions between N protein and TβRI, TβRI and TβRII, or TβRI and FKBP12 [10]: did not interfere | N protein-induced phosphorylation of Smad3 (Smad3 phosphorylation [1]; 20 μM, 36 h): inhibition | N protein-induced phosphorylation of Smad2 (Smad2 phosphorylation): not of Smad2 | interaction between MH1 and MH2 domains (MH1-MH2 interaction): substantially enhance | AUC ([11]; ip, 10 mg/kg): 2130 ng·h/mL | AUC(0-inf) ([11]; ip, 10 mg/kg): 2130 ng·h/mL | Cmax ([11]; ip, 10 mg/kg): 1820 ng/mL | Tmax ([11]; ip, 10 mg/kg): 0.19 h | bioavailability ([11]; ip, 10 mg/kg): 42.8% | half-life ([11]; ip, 10 mg/kg): 8.26 h | AUC ([11]; iv, 2 mg/kg): 995 ng·h/mL | AUC(0-inf) ([11]; iv, 2 mg/kg): 995 ng·h/mL | Vd ([11]; iv, 2 mg/kg): 3 L/kg | clearance ([11]; iv, 2 mg/kg): 34 mL/min/kg | half-life ([11]; iv, 2 mg/kg): 1.98 h | AUC ([11]; po, 10 mg/kg): 1870 ng·h/mL | AUC(0-inf) ([11]; po, 10 mg/kg): 1870 ng·h/mL | Cmax ([11]; po, 10 mg/kg): 1040 ng/mL | Tmax ([11]; po, 10 mg/kg): 0.33 h | bioavailability ([11]; po, 10 mg/kg): 37.6% | half-life ([11]; po, 10 mg/kg): 2.55 h | N protein-induced TβRI interaction with Smad2 (TβRI-Smad2 interaction): not with Smad2 | TGF-β-induced Smad3 phosphorylation and α-SMA and COL1A1 expression (TGF-β/Smad signaling; HFL-1, AC16, LX-2 and human primary dermal cells, TGF-β 2 ng/mL): effectively inhibited | inhibition of TGF-β-induced Smad3 phosphorylation and α-SMA expression, compared with (E)-SIS3 (TGF-β/Smad signaling; HFL-1 cells, (E)-SIS3 3 μM): comparable with that by (E)-SIS3 | weight of the mice and of various organs (heart, liver, spleen, lungs, kidneys) ([12]; 10 mg/kg for 30 days): not significantly changed | behavior, weight of the body or various organs ([12]; during administration of RMY-205): no abnormal behavior or weight loss | N protein-induced α-SMA and COL1A1 expression levels and collagen secretion (α-SMA; HFL-1 cells, time- and dose-dependent manner): downregulate | α-SMA inhibition ratio (%) (α-SMA; N-protein transfected HFL-1 cells, 10 μM, 24 h): 50.9 ± 14.0% | N protein-induced mRNA expression of IL6, IL8, CCL2, and CXCL10 [13]: downregulated | N protein-induced phosphorylation of Smad3 in lung [14]: suppression | N protein-induced secretion of CCL2, CXCL10, and IL-6 in bronchoalveolar lavage fluid [14]: suppression | N protein-promoted infiltration of macrophages and neutrophils in the lung tissue [14]: markedly attenuated | alveolar septal thickening, α-SMA expression and collagen deposition ([14]; intraperitoneally): alleviated alveolar septal thickening and decreased α-SMA expression and collagen deposition | binding to Smad2 (Smad2): not to either Smad2 or TβRI

Cc1cccc(-c2[nH]c(C(C)(C)C)nc2-c2ccc3c(c2)OCO3)n1 [SB505124, reference compound]
N protein-induced TβRI polymerization (TβRI polymerization; 10 μM): could not prevent | Smad2/3 localization in the presence of N protein ([6]; 10 μM): remain in the cytosol | N protein-induced Smad phosphorylation, nuclear translocation, and transactivation activity (Smad3 phosphorylation [1]; 10 μM, 24 h): lost its ability to induce | N protein-induced expression of α-SMA and COL1A1 (α-SMA; HFL-1 cells, 10 μM, 24 h): failed to elevate | N protein-induced TβRI phosphorylation (TβRI phosphorylation): could block
